Measurements taken from ChEMBL document CHEMBL3994613, “Diaryltriazenes as antibacterial agents against methicillin resistant Staphylococcus aureus (MRSA) and Mycobacterium smegmatis” (Eur J Med Chem, 2017).
Converted amounts (≈) assume the structure as drawn.

How the values were obtained:
Staphylococcus aureus [1] = assay: Antibacterial activity against methicillin-resistant Staphylococcus aureus USA300 by broth microdilution method
Staphylococcus aureus [2] = assay: Antibacterial activity against methicillin-resistant Staphylococcus aureus USA300 after 18 to 20 hrs by microdilution method; assay type: functional
Summary of the method: (§1)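 EUCAST broth microdilution in LB broth. Inoculum prepared by direct colony suspension from 20–24 h LB agar (E. coli DH10β) or 5% sheep blood BHI agar (MRSA USA300) growth. Final inoculum 2×10^4 CFU/mL, 18–20 h aerobic at 37 °C, growth read on a plate reader, at least duplicate.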

Saccharomyces cerevisiae = assay: Antibacterial activity against Saccharomyces cerevisiae after 18 to 20 hrs by microdilution method
Summary of the method: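 Microdilution in YEP broth against wild-type yeast grown on YEP agar. Final inoculum 1×10^5 CFU/mL. Read after 18–20 h aerobic incubation at 30 °C on plate reader, at least one duplicate.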

[3] = system: Mycolicibacterium smegmatis; assay: Antimycobacterial activity against Mycobacterium smegmatis MC2 155 after 94 to 98 hrs by microdilution method; assay type: functional; conditions: str. MC2 155
Summary of the method: (§2)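 Microdilution in TSB broth. Inoculum from colonies grown 96 h on TSA, final 1×10^5 CFU/mL, aerobic 94–98 h at 37 °C, growth read on a plate reader, at least duplicate.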

Staphylococcus aureus [4] = assay: Bactericidal activity against methicillin-resistant Staphylococcus aureus USA300 after 18 to 20 hrs by microdilution method; assay type: functional; summary of the method: as §1
Escherichia coli [5] = assay: Antibacterial activity against Escherichia coli DH10beta harboring pHuLUC3 after 18 to 20 hrs by microdilution method; assay type: functional; summary of the method: as §1
[6] = system: Mycolicibacterium smegmatis; assay: Bactericidal activity against Mycobacterium smegmatis MC2 155 after 96 hrs by microdilution method; assay type: functional; conditions: str. MC2 155, 96 h; summary of the method: as §2
Escherichia coli [7] = assay: Bactericidal activity against Escherichia coli DH10beta harboring pHuLUC3 after 18 to 20 hrs by microdilution method; assay type: functional; summary of the method: as §1

SMILES | MIC (Staphylococcus aureus [1]) [µg/mL] | MIC (Staphylococcus aureus [2]) [µg/mL] | MIC (Saccharomyces cerevisiae) [µg/mL] | MIC [3] [µg/mL] | MBC (Staphylococcus aureus [4]) [µg/mL] | MIC (Escherichia coli [5]) [µg/mL] | MBC [6] [µg/mL] | MBC (Escherichia coli [7]) [µg/mL]
O=C(N[C@H](CO)[C@H](O)c1ccc([N+](=O)[O-])cc1)C(Cl)Cl [CHLORAMPHENICOL] | 4 to 32 (≈ 12.4 to 99 µM) | – | – | – | – | – | – | –
O=C(c1ccncc1)N(/N=N/c1ccc([N+](=O)[O-])cc1F)c1ccc([N+](=O)[O-])cc1F | – | 32 (≈ 74.7 µM) | > 128 | > 128 | 32 (≈ 74.7 µM) | > 128 | – | –
O=C(c1ccncc1)N(/N=N/c1ccc([N+](=O)[O-])c(C(F)(F)F)c1)c1ccc([N+](=O)[O-])c(C(F)(F)F)c1 | – | 2 (≈ 3.79 µM) | > 128 | 64 (≈ 121 µM) | 2 (≈ 3.79 µM) | 32 (≈ 60.6 µM) | > 128 | 32 (≈ 60.6 µM)
O=C(O)c1cn(C2CC2)c2cc(N3CCNCC3)c(F)cc2c1=O [CIPROFLOXACIN] | 0.125 to 64 (≈ 0.377 to 193 µM) | – | – | – | – | – | – | –
O=C(c1ccc(C(F)(F)F)cc1)N(/N=N/c1ccc([N+](=O)[O-])cc1Cl)c1ccc([N+](=O)[O-])cc1Cl | – | 8 (≈ 15.1 µM) | > 128 | 16 (≈ 30.3 µM) | 8 (≈ 15.1 µM) | 64 (≈ 121 µM) | > 128 | 128 (≈ 242 µM)
O=C(c1ccccc1C(F)(F)F)N(/N=N/c1ccc([N+](=O)[O-])cc1Cl)c1ccc([N+](=O)[O-])cc1Cl | – | > 128 | > 128 | > 128 | – | 64 (≈ 121 µM) | – | 128 (≈ 242 µM)
O=C(c1cccnc1)N(/N=N/c1ccc([N+](=O)[O-])c(C(F)(F)F)c1)c1ccc([N+](=O)[O-])c(C(F)(F)F)c1 | – | 4 (≈ 7.57 µM) | > 128 | 64 (≈ 121 µM) | 4 (≈ 7.57 µM) | 32 (≈ 60.6 µM) | > 128 | 64 (≈ 121 µM)
O=C(CCl)N(/N=N/c1ccc([N+](=O)[O-])cc1Br)c1ccc([N+](=O)[O-])cc1Br | – | > 128 | > 128 | > 128 | – | 64 (≈ 123 µM) | – | 128 (≈ 245 µM)
O=C(c1cccnc1)N(/N=N/c1ccc([N+](=O)[O-])cc1Br)c1ccc([N+](=O)[O-])cc1Br | – | 32 (≈ 58.2 µM) | > 128 | 64 (≈ 116 µM) | 32 (≈ 58.2 µM) | 16 (≈ 29.1 µM) | 128 (≈ 233 µM) | 32 (≈ 58.2 µM)
O=C(c1cccnc1)N(/N=N/c1ccc([N+](=O)[O-])cc1F)c1ccc([N+](=O)[O-])cc1F | – | 64 (≈ 149 µM) | > 128 | > 128 | 64 (≈ 149 µM) | 128 (≈ 299 µM) | – | > 128
O=C(c1ccccc1C(F)(F)F)N(/N=N/c1ccc([N+](=O)[O-])cc1Br)c1ccc([N+](=O)[O-])cc1Br | – | > 128 | > 128 | > 128 | – | 64 (≈ 104 µM) | – | 64 (≈ 104 µM)
CC(=O)OCC(=O)N(/N=N/c1ccc([N+](=O)[O-])cc1Br)c1ccc([N+](=O)[O-])cc1Br | – | 8 (≈ 14.7 µM) | > 128 | > 128 | 16 (≈ 29.4 µM) | 64 (≈ 117 µM) | – | 64 (≈ 117 µM)
CC(=O)N(/N=N/c1ccc([N+](=O)[O-])cc1)c1ccc([N+](=O)[O-])cc1 | – | > 128 | > 128 | > 128 | – | 64 (≈ 194 µM) | – | 128 (≈ 389 µM)
O=C(c1ccncc1)N(/N=N/c1ccc([N+](=O)[O-])cc1Br)c1ccc([N+](=O)[O-])cc1Br | – | 32 (≈ 58.2 µM) | > 128 | 128 (≈ 233 µM) | 32 (≈ 58.2 µM) | 32 (≈ 58.2 µM) | > 128 | 32 (≈ 58.2 µM)
O=C(c1ccccc1F)N(/N=N/c1ccc([N+](=O)[O-])cc1Cl)c1ccc([N+](=O)[O-])cc1Cl | – | > 128 | > 128 | > 128 | – | 64 (≈ 134 µM) | – | 128 (≈ 268 µM)
CC(=O)N(/N=N/c1ccc([N+](=O)[O-])cc1Cl)c1ccc([N+](=O)[O-])cc1Cl | – | 4 (≈ 10 µM) | > 128 | 16 (≈ 40.2 µM) | 4 (≈ 10 µM) | 64 (≈ 161 µM) | > 128 | > 128
O=C(c1ccccc1F)N(/N=N/c1ccc([N+](=O)[O-])cc1Br)c1ccc([N+](=O)[O-])cc1Br | – | > 128 | > 128 | > 128 | – | 128 (≈ 226 µM) | – | 128 (≈ 226 µM)
Clc1ccc(Cl)c(/N=N/Nc2cc(Cl)ccc2Cl)c1 | – | > 128 | > 128 | > 128 | – | > 128 | – | –
O=C(c1cccc(F)c1)N(/N=N/c1ccc([N+](=O)[O-])cc1Cl)c1ccc([N+](=O)[O-])cc1Cl | – | 16 (≈ 33.5 µM) | > 128 | > 128 | 16 (≈ 33.5 µM) | 64 (≈ 134 µM) | – | 64 (≈ 134 µM)
O=C(c1ccccc1)N(/N=N/c1ccc([N+](=O)[O-])cc1Cl)c1ccc([N+](=O)[O-])cc1Cl | – | 32 (≈ 69.5 µM) | > 128 | 128 (≈ 278 µM) | 32 (≈ 69.5 µM) | 32 (≈ 69.5 µM) | > 128 | 32 (≈ 69.5 µM)
